Screens from PubChem BioAssay.
Shown are actives, neighbours in structure and some others; about 3% of the full set was active somewhere.
ROMK primary: human ROMK K+ channel modulation, primary screen. Tet-inducible ROMK, thallium flux fluorescence; actives lie on both sides. B-score at 10 µM. P48048. 130,000 compounds, 2% hits;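 active means signal ratio slope over the read window, or its plate-corrected B-score, at least 3 SD from the plate mean, either direction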;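 further: B-score of the F/F0 ratio slope over 7 to 12 s after thallium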
PKD1 kinase inh: inhibitors of human PKD1 kinase; Q15139; PKD1 kinase fluorescence polarization assay; 200,000 compounds, 0.056% hits; inhibition, % (concentration not given with the values); in the data active means inhibition above about 50%
Rad51 HR inh: Rad51 (human) homologous recombination inhibition | Q06609 | hRad51 DNA strand exchange, fluorescence dequenching | inhibition, % at 10 µM | 200,000 compounds, 0.085% hits | AID 1385;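 active means inhibition above 40% at the single screening dose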;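 further: 0% = DMSO control wells and 100% = blanks with heterologous ssDNA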
Target sequence (Q06609 whole entry, looked up): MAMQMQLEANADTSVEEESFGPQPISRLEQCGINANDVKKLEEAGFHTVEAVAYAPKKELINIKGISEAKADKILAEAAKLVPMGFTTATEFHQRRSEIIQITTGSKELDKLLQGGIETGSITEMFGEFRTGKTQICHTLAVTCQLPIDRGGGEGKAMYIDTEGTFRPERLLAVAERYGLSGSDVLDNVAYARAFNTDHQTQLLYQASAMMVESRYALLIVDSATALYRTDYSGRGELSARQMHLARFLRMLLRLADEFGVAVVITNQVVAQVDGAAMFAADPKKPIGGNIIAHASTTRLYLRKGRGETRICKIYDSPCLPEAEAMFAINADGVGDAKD
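System: hRad51 filaments on single-stranded DNA; reagent: Fluorescein- and BHQ1-tagged 47-mer duplex; compound dosing: one concentration, 10 µM final; timing: filaments 15 min 37 °C, then compound 30 min; measured by: fluorescein emission 520 nm, excitation 485 nm; benchmarks: per-plate controls and blanks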
KCC2 mod: modulates chloride dependent transport by human KCC2; Q9H2X9; KCC2 cells, thallium flux FluoZin-2 fluorescence; B-score of Tl+ flux slope (higher = more flux/activation; lower = inhibition) at 10 µM; 190,000 compounds, 2.2% hits; AID 1456;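 active means thallium flux slope and its plate-corrected score both differing from the plate sample mean at a set confidence after two filtering rounds, in either direction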;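 further: slope of fluorescence scaled to starting intensity during 10 to 20 s after thallium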
Numbers without * were called inactive; nt = not tested or not shown.

SMILES	ROMK primary	PKD1 kinase inh	Rad51 HR inh	KCC2 mod
Cc1ccccc1C(=O)N/N=C/c1ccc([N+](=O)[O-])s1	nt	-10.0	9.2	5.25*
S=c1[nH]c2cc(Cl)ccc2s1	nt	-2.0	3.3	23.6*
COc1cc(NC(=O)c2ccc(Cl)cc2)c(OC)cc1NC(=O)CN1CCOCC1	0.388	14.6	8.8	-5.25*
Cc1cccc(-n2c(O)c(C=NC3CCS(=O)(=O)C3)c3ccccc3c2=O)c1C (stereo not drawn)	-0.34	nt	15.4	-0.371
O=C(C(c1ccccc1)c1ccccc1)N1CC[C@@]2(O)CCCC[C@H]2C1	nt	nt	nt	2.04
Cc1ccc(NC2=C/C(=N/S(=O)(=O)c3cccs3)c3ccccc3C2=O)cc1C	-0.00495	-1.3	nt	0.212
O=C(NN=C1c2ccccc2-c2ccccc21)c1ccccc1Br	nt	2.3	-3.5	13.9*
CCO[C@@H]1OC(C(=O)NCc2ccccc2)=C[C@H](c2csc3ccccc23)[C@H]1CCCO	nt	-0.1	nt	-2.88*
COC(=O)/C(=N\Nc1ccc(Cl)cc1)Sc1nnc(-c2ccc(OC)cc2)n1C	nt	-3.3	0.4	-1.14
O=S(=O)(C/C(=C/CO)S(=O)(=O)c1ccccc1)c1ccccc1	-8.17*	-9.1	-0.6	nt
CCc1ccc2[nH]c(=O)c(C(c3nnnn3CC3CCCO3)N3CCN4CCCC4C3)cc2c1 (stereo not drawn)	-2.35*	-11.8	-0.8	nt
N/C(=N\OC(=O)c1cnn(-c2ccccc2)c1C(F)(F)F)c1ccc(C(F)(F)F)cc1	nt	nt	9.8	-0.225
COc1ccc2c(c1)C(C)=CC(C)(C)N2S(=O)(=O)c1ccc(Br)cc1	2.33	-0.1	-5.7	-0.506
COc1ccc(C(=O)NC(=S)NCCO)cc1Br	0.821	-1.1	-2.2	4.66*
C/C(=N\NC(N)=S)c1ccccc1	-1.11	nt	6.2	-0.0484
O=C(O)c1cc(C(=O)C2CCCCC2)c[nH]1	0.105	111.9*	-1.1	0.327
CCCCn1c(-c2csc(C(C)C)c2)n[nH]c1=S	-0.872	1.5	6.5	20.5*
O=C(c1ccc2c(=O)n(C3CCCC3)c(=S)[nH]c2c1)N1CCc2ccccc21	nt	-3.3	-36.9	17.5*
CC1Cc2ccccc2N1C(=O)Cn1cnc2ccccc21 (stereo not drawn)	-0.198	-5.6	9.4	-1.23
N#CC1=C(N)NC(SCC(=O)Nc2ccc(Br)cc2)=C(C#N)C12CCCCC2	-2.3	-3.9	0.7	-4.91*
CCN(CC(=O)Nc1ccc(C(=O)Nc2ccc(OC)cc2)cc1)Cc1nc2ccccc2c(=O)[nH]1	nt	nt	12.3	nt
C=CCN1CCN(C(CCC)c2nnnn2Cc2ccco2)CC1 (stereo not drawn)	0.525	-5.0	-4.5	-0.193
Cc1onc(-c2ccccc2)c1C(=O)NNC(=S)NC(=O)c1ccc(Br)cc1	0.311	-8.2	1.2	19.6*
O=C(c1ccc([N+](=O)[O-])cc1)N1CCN(Cc2ccccc2[N+](=O)[O-])CC1	-0.538	1.5	3.5	nt
CC[C@@H]1C=C(C)C[C@H](C)C[C@H](OC)[C@H]2O[C@@](O)(C(=O)C(=O)N3CCCC[C@H]3C(=O)O[C@H](/C(C)=C/[C@@H]3CC[C@@H](O)[C@H](OC)C3)[C@H](C)[C@@H](O)CC1=O)[C@H](C)C[C@@H]2OC	-3.55*	-9.4	-3.2	-0.638
SMILES	ROMK primary	PKD1 kinase inh	Rad51 HR inh	KCC2 mod
CC(=O)NCCOc1nc(N(C)C)nc(N2CCOCC2)n1	0.588	-4.1	-5.6	0.65
O=C(Nc1nc(=O)c2ccccc2s1)c1ccc(F)cc1	nt	-14.7	1.1	47.3*
Cc1ccc(F)c(NC(=O)c2ccc(Cn3cc(Cl)cn3)cc2)c1	0.217	-2.8	-1.9	-1.18
O=C(CCc1nc2ccccc2[nH]c1=O)N/N=C/c1ccccc1	0.629	4.5	9.7	0.102
COc1ccc(/C=C/C(=O)NC(=S)NNC(=O)c2ccco2)cc1OC	nt	nt	-2.2	nt
O=[N+]([O-])c1ccc(O)c(/C=N/NC(=S)Nc2ccc(Cl)cc2Cl)c1	2.9*	nt	11.9	9.22*
Oc1c(Cl)cc(Cl)c2c1NCCC2	nt	-11.4	nt	13.6*
O=C(NNS(=O)(=O)c1ccccc1F)c1sccc1-n1cccc1	-0.0106	0.1	15.2	-0.343
CCOC(=O)c1c(NC(=O)C2C3C=CC(C3)C2C(=O)O)sc2c1CCC(CC)C2 (stereo not drawn)	nt	8.0	3.0	-5.75*
NS(=O)(=O)c1ccc(NC(=S)NC(=O)c2ccc(Br)o2)cc1	nt	1.1	-0.1	nt
O=C(COc1ccc(Br)cc1)N/N=C1/SCC(=O)N1Cc1ccco1	-0.481	-1.1	-15.2	-0.618
CCOC(=O)CCc1c(C)nc(-n2[nH]c(C)c(CCO)c2=O)[nH]c1=O	-0.723	-2.4	2.5	1.08
CCOc1ccc(N(CC(=O)NN=C2CCCC2)S(C)(=O)=O)cc1	0.409	-6.8	nt	0.515
CC(C)N(C(=O)CSc1ncnc2sc(-c3ccccc3)cc12)C(C)C	1.31	-6.6	10.2	7.06*
CS(=O)(=O)c1ccc(C(=O)Nc2ccc(N3CCOCC3)cc2)c(Cl)c1	0.0502	1.6	2.2	-0.00841
COc1ccc(NC(=O)CSc2nccn2-c2ccccc2)c(OC)c1	nt	-14.6	nt	-0.0927
O=c1c(C(c2ccccc2)c2c(O)sc3ccccc3c2=O)c(O)sc2ccccc12	nt	-12.2	-0.4	20.7*
Cc1ccc(C(=O)CC(=O)COc2ccc(Cl)cc2C)cc1	nt	-12.3	nt	17.1*
COC(=O)C1=NN(C(=O)c2cccc(Br)c2)C(O)(c2ccc(Cl)cc2)C1 (stereo not drawn)	0.791	-4.3	-115.1	92.3*
C/C=C\C(=O)Nc1cccc(C2=NOC3(C2)C[C@H](C(N)=O)N(C(=O)Cc2ccc([N+](=O)[O-])cc2)C3)c1 (stereo partly drawn)	nt	nt	-5.9	0.0373
S=c1[nH]nc(-c2ccncc2)n1/N=C/C=C/c1ccco1	-0.374	-1.2	-17.4	0.255
Cc1ccccc1C(=O)NNC(=S)NC(=O)c1ccc(Cl)cc1Cl	4.9*	-10.0	5.7	27.8*
O=C(O)c1ccc2c(c1)C(=O)N(N1C(=O)c3ccccc3C1=O)C2=O	0.122	-7.8	10.1	0.128
CCOc1ccc(/C=C/C(=O)c2cc(Br)ccc(=O)c2O)cc1	0.762	-20.9	-12.6	30.8*
COC(=O)c1ccccc1NC(=O)/C=N/O	0.0351	-6.7	nt	0.702
SMILES	ROMK primary	PKD1 kinase inh	Rad51 HR inh	KCC2 mod
COc1ccc(/C=C/C(=O)NC(=S)NNC(=O)c2ccco2)cc1	0.799	1.4	-3.4	11.2*
CC(=O)CSc1nc2ccccc2s1	nt	-4.0	-3.9	1.31
N=C(N)c1ccc(/C=C/c2ccc(C(=N)N)cc2O)cc1	nt	nt	-5.0	0.0622
CCOC(=O)C1CCN(C(=O)c2ccco2)CC1	nt	-8.8	76.5*	-0.36
CCCCn1c(O)c(N=Nc2ccccn2)c2ccccc21	0.913	-5.4	1.3	11.4*
N#C/C(=C\c1c[nH]c2ccccc12)C(=O)NCC1CCCO1 (stereo not drawn)	1.19	-3.4	5.6	-0.441
C/C(=N\NC(=S)NCCc1ccccc1)c1ccc(C)cc1	nt	-5.3	2.9	2.91*
O=S(=O)(/N=C(/Nc1ccccc1)c1ccccc1O)c1ccccc1	0.15	-7.2	3.7	0.447
C/C(=N\NC(=S)Nc1ccc(F)cc1)c1ccc2c(c1)OCCO2	nt	-5.1	1.5	48*
O=C(Nc1nnc(-c2ccccc2)o1)c1ccc(Cl)cc1	9.99*	-13.0	-7.0	64.3*
O=C(/C=C/c1cccs1)NC(=S)NNC(=O)c1ccccc1O	3.06*	1.0	8.1	12.1*
